Test results as given in ChEMBL document CHEMBL1221342, “Synthesis and in vitro antitumor activity of new 4,5-dihydropyrazole derivatives” (Bioorg Med Chem, 2010).

Assays:
Assay type in all cases: functional
CCRF-CEM = experiment: Growth inhibition of human CCRF-CEM cells after 48 hrs by SRB assay
In short: (§1)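 NCI 60-cell-line screen. Cells grown in RPMI1640 with 5% fetal calf serum and 2 mM L-glutamine, with inoculum density set by cell line. Preincubated 24 h, then given compound in DMSO at 10^-4 to 10^-8 M (five 10-fold steps) for 48 h continuous exposure. Growth measured by SRB protein assay. GI50, TGI and LC50 reported as –log molar.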

HL-60(TB) = experiment: Growth inhibition of human HL-60(TB) cells after 48 hrs by SRB assay; settings: HL-60, 48 h
In short: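 NCI 60-cell-line screen: cells grown in RPMI1640 with 5% fetal calf serum and 2 mM L-glutamine, preincubated 24 h, then exposed to compound in DMSO at five concentrations (10^-4 to 10^-8 M) for 48 h continuous exposure. Growth estimated by sulforhodamine B protein assay; reported as pGI50 (-log molar concentration inhibiting net cell growth by 50%).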

K562 = experiment: Growth inhibition of human K562 cells after 48 hrs by SRB assay; settings: K562, 48 h; in short: as §1
MOLT-4 = experiment: Growth inhibition of human MOLT4 cells after 48 hrs by SRB assay; settings: MOLT-4, 48 h; in short: as §1
[1] = Growth inhibition of human […] cells after 48 hrs by SRB assay; in short: as §1
EKVX = experiment: Growth inhibition of human EKVX cells after 48 hrs by SRB assay; in short: as §1
HOP-62 = experiment: Growth inhibition of human HOP62 cells after 48 hrs by SRB assay; settings: HOP-62, 48 h; in short: as §1
NCI-H460 = experiment: Growth inhibition of human NCI-H460 cells after 48 hrs by SRB assay; settings: NCI-H460, 48 h; in short: as §1
COLO 205 = experiment: Growth inhibition of human COLO205 cells after 48 hrs by SRB assay; settings: COLO 205, 48 h; in short: as §1
HCC 2998 = experiment: Growth inhibition of human HCC2998 cells after 48 hrs by SRB assay; settings: HCC 2998, 48 h; in short: as §1
HCT-116 = experiment: Growth inhibition of human HCT116 cells after 48 hrs by SRB assay; settings: HCT-116, 48 h; in short: as §1
HT-29 = experiment: Growth inhibition of human HT-29 cells after 48 hrs by SRB assay; settings: HT-29, 48 h; in short: as §1
KM12 = experiment: Growth inhibition of human KM12 cells after 48 hrs by SRB assay; settings: KM12, 48 h; in short: as §1
SF-268 = experiment: Growth inhibition of human SF268 cells after 48 hrs by SRB assay; settings: SF-268, 48 h; in short: as §1
SF-295 = experiment: Growth inhibition of human SF295 cells after 48 hrs by SRB assay; settings: SF-295, 48 h; in short: as §1
SF-539 = experiment: Growth inhibition of human SF539 cells after 48 hrs by SRB assay; settings: SF-539, 48 h; in short: as §1
U-251 = experiment: Growth inhibition of human U251 cells after 48 hrs by SRB assay; settings: U-251, 48 h; in short: as §1
Malme-3M = experiment: Growth inhibition of human MALME-3M cells after 48 hrs by SRB assay; in short: as §1
MDA-MB-435 = experiment: Growth inhibition of human MDA-MB-435 cells after 48 hrs by SRB assay; settings: MDA-MB-435, 48 h; in short: as §1
SK-MEL-5 = experiment: Growth inhibition of human SK-MEL-5 cells after 48 hrs by SRB assay; settings: SK-MEL-5, 48 h; in short: as §1
UACC-62 = experiment: Growth inhibition of human UACC62 cells after 48 hrs by SRB assay; settings: UACC-62, 48 h; in short: as §1
IGROV-1 = experiment: Growth inhibition of human IGROV1 cells after 48 hrs by SRB assay; settings: IGROV-1, 48 h; in short: as §1
OVCAR-3 = experiment: Growth inhibition of human OVCAR-3 cells after 48 hrs by SRB assay; settings: OVCAR-3, 48 h; in short: as §1
OVCAR-4 = experiment: Growth inhibition of human OVCAR4 cells after 48 hrs by SRB assay; settings: OVCAR-4, 48 h; in short: as §1
OVCAR-8 = experiment: Growth inhibition of human OVCAR8 cells after 48 hrs by SRB assay; settings: OVCAR-8, 48 h; in short: as §1
NCI/ADR-RES = experiment: Growth inhibition of human NCI/ADR-RES cells after 48 hrs by SRB assay; in short: as §1
SK-OV-3 = experiment: Growth inhibition of human SKOV3 cells after 48 hrs by SRB assay; settings: SK-OV-3, 48 h; in short: as §1
A498 = experiment: Growth inhibition of human A498 cells after 48 hrs by SRB assay; settings: A498, 48 h; in short: as §1
RXF 393 = experiment: Growth inhibition of human RXF393 cells after 48 hrs by SRB assay; settings: RXF 393, 48 h; in short: as §1
TK-10 = experiment: Growth inhibition of human TK10 cells after 48 hrs by SRB assay; settings: TK-10, 48 h; in short: as §1
UO-31 = experiment: Growth inhibition of human UO31 cells after 48 hrs by SRB assay; settings: UO-31, 48 h; in short: as §1
PC-3 = experiment: Growth inhibition of human PC3 cells after 48 hrs by SRB assay; settings: PC-3, 48 h; in short: as §1
MCF7 = experiment: Growth inhibition of human MCF7 cells after 48 hrs by SRB assay; settings: MCF7, 48 h; in short: as §1
[2] = Growth inhibition of human Hs 578T cells after 48 hrs by SRB assay; in short: as §1
BT-549 = experiment: Growth inhibition of human BT549 cells after 48 hrs by SRB assay; settings: BT-549, 48 h; in short: as §1
T47D = experiment: Growth inhibition of human T47D cells after 48 hrs by SRB assay; in short: as §1
MDA-MB-468 = experiment: Growth inhibition of human MDA-MB-468 cells after 48 hrs by SRB assay; settings: MDA-MB-468, 48 h; in short: as §1

`COc1cc(C2CC(c3cccc(O)c3)=NN2C(C)=O)cc(OC)c1OC` (centres undefined) showed a GI50 (CCRF-CEM) of 1 µM, a TGI (CCRF-CEM; read-out: pTGI (converted)) of 5.01 µM and a GI50 (HL-60(TB)) of 1.58 µM. For the same compound, the TGI (HL-60(TB); read-out: pTGI (converted)) was 5.01 µM, the GI50 (K562) was 0.631 µM and the TGI (K562; read-out: pTGI (converted)) was 63.1 µM. The GI50 (MOLT-4) was 5.01 µM, the TGI (MOLT-4; read-out: pTGI (converted)) was over 100 µM and the GI50 [1] was 1 µM. It also gave a TGI ([1]; read-out: pTGI (converted)) of 5.01 µM, a GI50 (EKVX) of 6.31 µM and a TGI (EKVX; read-out: pTGI (converted)) of over 100 µM. The GI50 (HOP-62) was 0.126 µM, the TGI (HOP-62; read-out: pTGI (converted)) was 2 µM and the GI50 (NCI-H460) was 2 µM. It also gave a TGI (NCI-H460; read-out: pTGI (converted)) of 10 µM, a GI50 (COLO 205) of 3.98 µM and a TGI (COLO 205; read-out: pTGI (converted)) of 10 µM. The GI50 (HCC 2998) was 2 µM, the TGI (HCC 2998; read-out: pTGI (converted)) was 15.8 µM and the GI50 (HCT-116) was 2.51 µM. The TGI (HCT-116; read-out: pTGI (converted)) was over 100 µM, the GI50 (HT-29) was 3.16 µM and the TGI (HT-29; read-out: pTGI (converted)) was over 100 µM. For the same compound, the GI50 (KM12) was 1 µM, the TGI (KM12; read-out: pTGI (converted)) was over 100 µM and the GI50 (SF-268) was 7.94 µM. It also gave a TGI (SF-268; read-out: pTGI (converted)) of over 100 µM, a GI50 (SF-295) of 0.316 µM and a TGI (SF-295; read-out: pTGI (converted)) of 5.01 µM. It also gave a GI50 (SF-539) of 2 µM, a TGI (SF-539; read-out: pTGI (converted)) of 6.31 µM and a GI50 (U-251) of 2.51 µM. The TGI (U-251; read-out: pTGI (converted)) was over 100 µM, the GI50 (Malme-3M) was 2.51 µM and the TGI (Malme-3M; read-out: pTGI (converted)) was over 100 µM. It also gave a GI50 (MDA-MB-435) of 0.251 µM, a TGI (MDA-MB-435; read-out: pTGI (converted)) of 0.794 µM and a GI50 (SK-MEL-5) of 0.631 µM. It also gave a TGI (SK-MEL-5; read-out: pTGI (converted)) of 5.01 µM, a GI50 (UACC-62) of 2.51 µM and a TGI (UACC-62; read-out: pTGI (converted)) of over 100 µM. For the same compound, the GI50 (IGROV-1) was 3.98 µM, the TGI (IGROV-1; read-out: pTGI (converted)) was over 100 µM and the GI50 (OVCAR-3) was 1.26 µM. The TGI (OVCAR-3; read-out: pTGI (converted)) was 3.98 µM, the GI50 (OVCAR-4) was 6.31 µM and the TGI (OVCAR-4; read-out: pTGI (converted)) was over 100 µM. It also gave a GI50 (OVCAR-8) of 5.01 µM, a TGI (OVCAR-8; read-out: pTGI (converted)) of over 100 µM and a GI50 (NCI/ADR-RES) of 1.26 µM. For the same compound, the TGI (NCI/ADR-RES; read-out: pTGI (converted)) was 3.98 µM, the GI50 (SK-OV-3) was 2.51 µM and the TGI (SK-OV-3; read-out: pTGI (converted)) was over 100 µM. The GI50 (A498) was 2.51 µM, the TGI (A498; read-out: pTGI (converted)) was 10 µM and the GI50 (RXF 393) was 3.98 µM. The TGI (RXF 393; read-out: pTGI (converted)) was over 100 µM, the GI50 (TK-10) was 7.94 µM and the TGI (TK-10; read-out: pTGI (converted)) was over 100 µM. For the same compound, the GI50 (UO-31) was 10 µM, the TGI (UO-31; read-out: pTGI (converted)) was over 100 µM and the GI50 (PC-3) was 2 µM. It also gave a TGI (PC-3; read-out: pTGI (converted)) of over 100 µM, a GI50 (MCF7) of 0.501 µM and a TGI (MCF7; read-out: pTGI (converted)) of 10 µM. It also gave a GI50 [2] of 0.794 µM, a TGI ([2]; read-out: pTGI (converted)) of 7.94 µM and a GI50 (BT-549) of 5.01 µM. For the same compound, the TGI (BT-549; read-out: pTGI (converted)) was over 100 µM, the GI50 (T47D) was 3.16 µM and the TGI (T47D; read-out: pTGI (converted)) was over 100 µM. For the same compound, the GI50 (MDA-MB-468) was 0.501 µM and the TGI (MDA-MB-468; read-out: pTGI (converted)) was 10 µM.
